Assay results taken from ChEMBL document CHEMBL5365527, “Structure-Guided Design of Nurr1 Agonists Derived from the Natural Ligand Dihydroxyindole” (J Med Chem, 2023).
Calls of active or inactive are those of the source. The calls are words filed in the database; no cut-off is given here.

How the values were obtained:
[1] = molecular target: T1, Nuclear receptor subfamily 4 group A member 2 (Homo sapiens, UniProt P43354); assay: Binding affinity to Nurr1 LBD (unknown origin) assessed as dissociation constant by Isothermal titration calorimetry
[2] = tested on: HEK-293T; assay: Cytotoxicity against human HEK293T cells co-transfected with Gal4-fused human Nurr1 LBD and pFR-Luc/pRL-SV40 assessed as decrease in renilla luciferase activity at 100 uM incubated for 16 hrs by Dual-Glo luciferase assay relative to control
[3] = molecular target: T1, Nuclear receptor subfamily 4 group A member 2; assay: Agonist activity at Gal4-fused human Nurr1 LBD transfected in human HEK293T cells co-transfected with pFR-Luc/pRL-SV40 assessed as activation of luciferase activity incubated for 16 hrs by Dual-Glo luciferase assay
[4] = tested on: HEK-293T; assay: Cytotoxicity against human HEK293T cells assessed as reduction in cell viability at 100 uM incubated for 24 hrs by WST-8 assay; format: toxicity, cell-based
How it was run: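 HEK293T cells were seeded on collagen G-coated wells, 10,000 per well, and after 24 h exposed to compound in Opti-MEM with 0.1% DMSO for 24 h; 0.1% DMSO alone served as untreated control. Metabolic activity was read by WST-8 (10%, 4 h) absorbance at 450 nm. Four biologically independent repeats.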

[5] = molecular target: T1, Nuclear receptor subfamily 4 group A member 2; assay: Binding affinity to Nurr1 LBD (unknown origin) at 200 uM by Isothermal titration calorimetry
[6] = Glutathione reactivity at pH 7.4 assessed as compound remaining at 125 uM incubated upto 24 hrs by LC-UV-ESI-MS analysis; format: physicochemical; conditions: pH 7.4, 24 h
How it was run: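 Compound (125 μM final) was shaken at 37 °C with 2.5 mM glutathione in PBS pH 7.4 (1% DMSO final). Aliquots at 0, 6, 18 and 24 h were diluted in mobile phase containing an internal standard. They were analyzed by reversed-phase LC with UV at 254 nm and positive ESI-MS in SIM mode. AUC was corrected to the internal standard. Run three times.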

[7] = tested on: HEK293T; assay: (§1) Agonist activity at Nurr1 LBD (unknown origin) transfected in human HEK293T cells co-transfected with pFR-Luc/pRL-SV40 assessed as maximum activation of luciferase activity at 1 uM incubated for 16 hrs in presence of 7-Chloro-N-{5-chloro-2-[2-(dimethylamino)ethoxy]phenyl}quinolin-4-amine by Gal4 hybrid reporter gene assay relative to control; format: cell-based; conditions: filed as agonist
How it was run: (§2)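 Gal4–Nurr1 LBD hybrid reporter assay in HEK293T cells (DMEM high glucose, 10% FCS, 37 °C, 5% CO2), transiently transfected with pFA-CMV-hNurr1-LBD, pFR-Luc reporter and pRL-SV40 control. Treatment began 5 h after transfection, 16 h in Opti-MEM with 0.1% DMSO, read by dual luciferase. Firefly/Renilla ratio ×1000 gave RLU; fold activation taken vs untreated control. At least three independent experiments, each in duplicate.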

[8] = tested on: HEK293T; assay: as §1, with “5-Chloro-N-{5-chloro-2-[2-(dimethylamino)ethoxy]phenyl}-1H-indole-6-carboxamide” for “7-Chloro-N-{5-chloro-2-[2-(dimethylamino)ethoxy]phenyl}quinolin-4-amine”; format: cell-based; conditions: filed as agonist; how it was run: as §2
[9] = molecular target: Nuclear receptor subfamily 4 group A member 2 (Rattus norvegicus) (UniProt Q07917); assay: Agonist activity at Nurr1 in rat N27 cells assessed as increase in TH mRNA expression level at 30 to 100 uM incubated for 16 hrs by qPCR analysis; format: cell-based; conditions: filed as agonist, dose 30-100 µM
How it was run: (§3)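 Rat N27 dopaminergic cells in RPMI 1640 with 10% FCS, switched to 0.2% FCS 7 h after seeding and held 24 h more. Stimulated 16 h with compound in 0.1% DMSO, with 0.1% DMSO as vehicle control. Total RNA was heat-linearized at 65 °C before reverse transcription. SYBR green qPCR ran 40 cycles with a melt curve. Target mRNA normalized to GAPDH by ΔCt, expressed relative to vehicle.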

[10] = molecular target: Nuclear receptor subfamily 4 group A member 2 (Rattus norvegicus) (UniProt Q07917); assay: Agonist activity at Nurr1 in rat N27 cells assessed as increase in SOD1 mRNA expression level at 30 to 100 uM incubated for 16 hrs by qPCR analysis; format: cell-based; conditions: filed as agonist, dose 30-100 µM; how it was run: as §3
[11] = molecular target: Nuclear receptor subfamily 4 group A member 2 (Rattus norvegicus) (UniProt Q07917); assay: Agonist activity at Nurr1 in rat N27 cells assessed as increase in VMAT mRNA expression level at 30 to 100 uM incubated for 16 hrs by qPCR analysis; format: cell-based; conditions: filed as agonist, dose 30-100 µM; how it was run: as §3
[12] = molecular target: Nuclear receptor subfamily 4 group A member 2 (Rattus norvegicus) (UniProt Q07917); assay: Agonist activity at Nurr1 in rat N27 cells assessed as increase in SOD2 mRNA expression level at 30 to 100 uM incubated for 16 hrs by qPCR analysis; format: cell-based; conditions: filed as agonist, dose 30-100 µM; how it was run: as §3

Sequence of Nuclear receptor subfamily 4 group A member 2 (Rattus norvegicus) (Q07917 whole entry): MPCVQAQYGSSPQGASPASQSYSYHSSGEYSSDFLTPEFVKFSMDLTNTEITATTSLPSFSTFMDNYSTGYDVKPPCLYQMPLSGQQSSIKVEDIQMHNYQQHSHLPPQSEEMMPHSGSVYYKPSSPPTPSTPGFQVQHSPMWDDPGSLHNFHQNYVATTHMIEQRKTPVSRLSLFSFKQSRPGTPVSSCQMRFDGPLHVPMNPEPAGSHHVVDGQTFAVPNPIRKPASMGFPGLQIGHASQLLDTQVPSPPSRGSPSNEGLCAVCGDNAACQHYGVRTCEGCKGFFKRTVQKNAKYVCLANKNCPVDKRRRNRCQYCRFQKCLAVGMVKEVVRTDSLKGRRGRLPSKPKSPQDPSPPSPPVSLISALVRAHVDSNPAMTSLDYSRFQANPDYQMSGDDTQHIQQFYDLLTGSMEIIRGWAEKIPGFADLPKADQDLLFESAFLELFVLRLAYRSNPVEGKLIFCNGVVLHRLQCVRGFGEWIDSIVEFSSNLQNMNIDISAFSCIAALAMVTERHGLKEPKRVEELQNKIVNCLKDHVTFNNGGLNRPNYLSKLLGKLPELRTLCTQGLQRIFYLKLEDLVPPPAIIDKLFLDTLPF
T1 sequence (P43354 whole entry, the tested form may be a part): as the sequence (Q07917 whole entry) above, with S131T, R182P, D354E counted along it

Row | Compound | Activity [2] | also measured
1 | O=C(NCCN1CCC2CCCCC2C1)c1cc2[nH]ccc2cc1Cl (stereo not given) | Non-Toxic | Kd [1]: 3.2 µM; EC50 [3]: 12 µM; Activity [4]: Non-Toxic
2 | Nc1ccccc1NCCCn1ccnc1 | Non-Toxic | –
3 | CN1CCC(CNC(=O)c2cc3[nH]ccc3cc2Cl)(c2ccccc2)CC1 | Non-Toxic | –
4 | CN(C)CCOc1ccc(Cl)cc1NC(=O)c1cc2c(ccn2C)cc1Cl | – | Kd [1]: 1 µM; EC50 [3]: 16 µM
5 | CCN(CC)C1CCC(NC(=O)c2cc3[nH]ccc3cc2Cl)CC1 (stereo not given) | Non-Toxic | Activity [5]: inactive; Activity [4]: Non-Toxic
6 | O=C(NCc1ccc2[nH]ncc2c1)c1cc2[nH]ccc2cc1Cl | Toxic | –
7 | CC1CCN(CCCN)CC1 | Non-Toxic | –
8 | CCN1CCN(c2ccc(Cl)cc2NC(=O)c2cc3[nH]ccc3cc2Cl)CC1 | Non-Toxic | –
9 | NCCC12CCCN1CCC2 | Non-Toxic | –
10 | CC(C)CN1CCC(N)CC1 | Non-Toxic | –
11 | CCN(CC)CC1CCCCC1N (stereo not given) | Toxic | –
12 | NCCN1CCC2CCCCC2C1 (stereo not given) | Non-Toxic | –
13 | CN(C)CCOc1ccc(Cl)cc1NC(=O)c1cc2[nH]ccc2cc1Cl | Non-Toxic | Stability [6]: Stable; Activity [4]: Non-Toxic
14 | NC1CCC(CC2CCC(NC(=O)c3cc4[nH]ccc4cc3Cl)CC2)CC1 (stereo not given) | Toxic | –
15 | O=C(NCC1CCN(Cc2ccccc2)CC1)c1cc2[nH]ccc2cc1Cl | Non-Toxic | –
16 | CN1CCC(Nc2ccccc2N)CC1 | Toxic | –
17 | NCCNC1CCCCC1 | Non-Toxic | –
18 | CCN(CC)C1CCC(N)CC1 (stereo not given) | Non-Toxic | –
19 | CN(C)C(CNC(=O)c1cc2[nH]ccc2cc1Cl)c1ccc(F)cc1 (stereo not given) | Non-Toxic | –
20 | NCc1ccc2[nH]ncc2c1 | Non-Toxic | –
21 | CN(C)CCc1ccc(CN)cc1 | Non-Toxic | –
22 | NCc1cc(N)cc(C(F)(F)F)c1 | Non-Toxic | –
23 | CN(C)C(CN)c1ccc(F)cc1 (stereo not given) | Non-Toxic | –
24 | NC1CCC(CC2CCC(N)CC2)CC1 (stereo not given) | Non-Toxic | –
25 | CN1CCC(CN)(c2ccccc2)CC1 | Non-Toxic | –
26 | CN(C)CCOc1ccc(Cl)cc1N | Non-Toxic | –

Row | Compound | Activity [2] | also measured
27 | CC(C)N1CCC(NC(=O)c2cc3[nH]ccc3cc2Cl)CC1 | Non-Toxic | Activity [5]: inactive; Activity [4]: Non-Toxic
28 | O=C(Nc1ccccc1NCCCn1ccnc1)c1cc2[nH]ccc2cc1Cl | Non-Toxic | –
29 | Nc1cc(CNC(=O)c2cc3[nH]ccc3cc2Cl)cc(C(F)(F)F)c1 | Toxic | –
30 | CN(C)CCc1ccc(CNC(=O)c2cc3[nH]ccc3cc2Cl)cc1 | Non-Toxic | –
31 | NC(=O)CC1(N)CCCCC1 | Non-Toxic | –
32 | CCCCN1CCC(CN)C1 (stereo not given) | Non-Toxic | –
33 | CC(C)N1CCC(N)CC1 | Non-Toxic | –
34 | NCCc1c[nH]c2ccc(F)cc12 | Non-Toxic | –
35 | CC1CCN(CCCNC(=O)c2cc3[nH]ccc3cc2Cl)CC1 | Non-Toxic | Activity [5]: inactive; Activity [4]: Non-Toxic
36 | C#CCOc1cccc(-c2ccc(NC(=O)C3=C(C(=O)O)CCC3)c(F)c2)c1 | – | Emax [7]: 177%; Emax [8]: 134%
37 | CCN1CCN(c2ccc(Cl)cc2N)CC1 | Non-Toxic | –
38 | CN(C)Cc1ccccc1CNC(=O)c1cc2[nH]ccc2cc1Cl | Non-Toxic | –
39 | CCCCN1CCC(CNC(=O)c2cc3[nH]ccc3cc2Cl)C1 (stereo not given) | Non-Toxic | Kd [1]: 16 µM; EC50 [3]: 28 µM
40 | O=C(NCCc1c[nH]c2ccc(F)cc12)c1cc2[nH]ccc2cc1Cl | Toxic | –
41 | O=C(NCc1ccc2cc[nH]c2c1)c1cc2[nH]ccc2cc1Cl | Non-Toxic | –
42 | O=C(NCCC12CCCN1CCC2)c1cc2[nH]ccc2cc1Cl | Non-Toxic | –
43 | CN(C)Cc1ccccc1CN | Non-Toxic | –
44 | NC(=O)CC1(NC(=O)c2cc3[nH]ccc3cc2Cl)CCCCC1 | Non-Toxic | –
45 | CCN(CC)CC1CCCCC1NC(=O)c1cc2[nH]ccc2cc1Cl (stereo not given) | Non-Toxic | –
46 | CN1CCC(Nc2ccccc2NC(=O)c2cc3[nH]ccc3cc2Cl)CC1 | Non-Toxic | –
47 | Clc1ccc2[nH]ccc2c1 | – | Activity [9]: Dose-Dependent Effect; Activity [10]: Dose-Dependent Effect; Activity [11]: Dose-Dependent Effect; Activity [12]: Dose-Dependent Effect; EC50 [3]: 40 µM
48 | NCc1ccc2cc[nH]c2c1 | Non-Toxic | –
49 | NCC1CCN(Cc2ccccc2)CC1 | Non-Toxic | –
50 | CC(C)CN1CCC(NC(=O)c2cc3[nH]ccc3cc2Cl)CC1 | Non-Toxic | –
51 | O=C(NCCNC1CCCCC1)c1cc2[nH]ccc2cc1Cl | Non-Toxic | –
